Assay results as given in ChEMBL document CHEMBL4219038, “1-Thiazol-2-yl-N-3-methyl-1H-pyrozole-5-carboxylic acid derivatives as antitumor agents” (Bioorg Med Chem Lett, 2017).
The source made the active and inactive calls. The rule behind the calls is not given here.

Assays:
BJAB = assay: Antiproliferative activity against human BJAB cells after 4 days; assay type: functional, cell-based
HCT-116 [1] = assay: Cell cycle arrest in human HCT116 cells assessed as reduction in cell levels at S-phase at 0.001 to 10 uM after 24 hrs EdU-staining based high content imaging analysis; assay type: functional
How it was run: (§1)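 HCT-116 cells plated on poly-lysine-coated plates overnight, then treated 24 h with compound (DMSO stock diluted into McCoy's medium with 10% FBS). EdU labelling of newly synthesized DNA, 4% formaldehyde fixation, then high-content imaging in three fluorescent channels for total cell count, DNA content and S-phase cells. Means of three biological replicates, SEM.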

HCT-116 [2] = assay: Cell cycle arrest in human HCT116 cells assessed as reduction in cell levels at M-phase at 0.001 to 10 uM after 24 hrs by EdU-staining based high content imaging analysis; assay type: functional; how it was run: as §1
HCT-116 [3] = assay: Cell cycle arrest in human HCT116 cells assessed as reduction in cell levels at S/G2 phase at 0.001 to 10 uM after 24 hrs by EdU-staining based high content imaging analysis; assay type: functional; how it was run: as §1
HCT-116 [4] = assay: Cell cycle arrest in human HCT116 cells assessed as accumulation at G0/G1 phase at 0.001 to 10 uM after 24 hrs by EdU-staining based high content imaging analysis; assay type: functional; how it was run: as §1
[5] = Homo sapiens, BJAB, 96 h, read-out: EC50

SMILES: COc1cncc(-c2c(C)nn(-c3nc(-c4ccc(Cl)c(Cl)c4)c(SC(C)C)s3)c2C(=O)O)c1
- EC50 (BJAB; [5]): 21 µM

SMILES: Cc1cc(-c2c(C)nn(-c3nc(-c4ccc(Cl)c(Cl)c4)c(SC(C)C)s3)c2C(=O)O)cc(C)n1
- EC50 (BJAB; [5]): 0.58 µM

SMILES: CCOc1ncccc1-c1c(C)nn(-c2nc(-c3ccc(Cl)c(Cl)c3)c(SC(C)C)s2)c1C(=O)O
- EC50 (BJAB; [5]): 11 µM

SMILES: Cc1ccccc1-c1c(C)nn(-c2nc(-c3ccc(Cl)c(Cl)c3)c(SC(C)C)s2)c1C(=O)O
- EC50 (BJAB; [5]): 5.5 µM

SMILES: Cc1cc(C)cc(-c2c(C)nn(-c3nc(-c4ccc(Cl)c(Cl)c4)c(SC(C)C)s3)c2C(=O)O)c1
- EC50 (BJAB; [5]): 2.7 µM

SMILES: Cc1nn(-c2nc(-c3ccc(Cl)c(Cl)c3)c(SC(C)C)s2)c(C(=O)O)c1-c1ccccc1[N+](=O)[O-]
- EC50 (BJAB; [5]): 4.7 µM

SMILES: Cc1nn(-c2nc(-c3ccc(Cl)c(Cl)c3)c(SC(C)C)s2)c(C(=O)O)c1-c1ccccc1Cl
- EC50 (BJAB; [5]): 13.1 µM

SMILES: Cc1cc(Cl)cc(-c2c(C)nn(-c3nc(-c4ccc(Cl)c(Cl)c4)c(SC(C)C)s3)c2C(=O)O)c1
- EC50 (BJAB; [5]): 0.663 µM

SMILES: COc1ccc(C)cc1-c1c(C)nn(-c2nc(-c3ccc(Cl)c(Cl)c3)c(SC(C)C)s2)c1C(=O)O
- EC50 (BJAB; [5]): 9.5 µM

SMILES: Cc1nn(-c2nc(-c3cccnc3)c(SC(C)C)s2)c(C(=O)O)c1-c1cc(Cl)cc(Cl)c1
- EC50 (BJAB; bjab): Not Active

SMILES: Cc1nn(-c2nc(-c3ccc(Cl)c(Cl)c3)c(SC(C)C)s2)c(C(=O)O)c1-c1ccc(Cl)cc1
- EC50 (BJAB; [5]): 2.5 µM

SMILES: Cc1nn(-c2nc(-c3ccc(Cl)c(Cl)c3)c(SC(C)C)s2)c(C(=O)O)c1-c1cccc(Cl)c1C
- EC50 (BJAB; [5]): 5.1 µM

SMILES: COC(=O)c1c(Cc2ccccc2[N+](=O)[O-])c(C)nn1-c1nc(-c2ccc(Cl)c(Cl)c2)c(SC(C)C)s1
- EC50 (BJAB; [5]): 93 µM

SMILES: COc1cccc(-c2c(C)nn(-c3nc(-c4ccc(Cl)c(Cl)c4)c(SC(C)C)s3)c2C(=O)O)c1
- EC50 (BJAB; [5]): 14 µM

SMILES: COc1ccc(-c2c(C)nn(-c3nc(-c4ccc(Cl)c(Cl)c4)c(SC(C)C)s3)c2C(=O)O)cc1
- EC50 (BJAB; [5]): 2.1 µM

SMILES: CNc1cc(-c2c(C)nn(-c3nc(-c4ccc(Cl)c(Cl)c4)c(SC(C)C)s3)c2C(=O)O)ccn1
- EC50 (BJAB; [5]): 18 µM

SMILES: Cc1nn(-c2nc(-c3ccc(Cl)c(Cl)c3)c(SC(C)C)s2)c(C(=O)O)c1-c1ccc(C(F)(F)F)cc1
- EC50 (BJAB; [5]): 3.5 µM

SMILES: Cc1cccc(-c2c(C)nn(-c3nc(-c4ccc(Cl)c(Cl)c4)c(SC(C)C)s3)c2C(=O)O)c1
- EC50 (BJAB; [5]): 17 µM

SMILES: Cc1nn(-c2nc(-c3ccc(Cl)c(Cl)c3)c(SC(C)C)s2)c(C(=O)O)c1-c1cnccn1
- Activity (HCT-116 [1]): Active
- EC50 (BJAB; [5]): 14 µM

SMILES: CCSc1sc(-n2nc(C)c(Cc3ccccc3[N+](=O)[O-])c2C(=O)OC)nc1-c1ccc(Cl)c(Cl)c1
- EC50 (BJAB; [5]): 106 µM

SMILES: CC(=O)Nc1ccc(-c2c(C)nn(-c3nc(-c4ccc(Cl)c(Cl)c4)c(SC(C)C)s3)c2C(=O)O)cc1
- Activity (HCT-116 [2]): inactive
- Activity (HCT-116 [3]): inactive
- Activity (HCT-116 [4]): inactive
- Activity (HCT-116 [1]): inactive
- EC50 (BJAB; [5]): 139 µM

SMILES: COc1ccccc1-c1c(C)nn(-c2nc(-c3ccc(Cl)c(Cl)c3)c(SC(C)C)s2)c1C(=O)O
- EC50 (BJAB; [5]): 14.7 µM

SMILES: Cc1nn(-c2nc(-c3ccc(Cl)c(Cl)c3)c(SC(C)C)s2)c(C(=O)O)c1-c1ccccc1C(F)(F)F
- EC50 (BJAB; [5]): 5.2 µM

SMILES: Cc1nn(-c2nc(-c3ccc(Cl)c(Cl)c3)c(SC(C)C)s2)c(C(=O)O)c1-c1ccccc1
- EC50 (BJAB; [5]): 3 to 3.4 µM

SMILES: COC(=O)c1c(Cc2ccccc2[N+](=O)[O-])c(C)nn1-c1nc(-c2ccc(Cl)c(Cl)c2)cs1
- EC50 (BJAB; [5]): 377 µM

SMILES: Cc1nn(-c2nc(-c3ccc(Cl)c(Cl)c3)c(SC(C)C)s2)c(C(=O)O)c1-c1cccc(Cl)c1
- EC50 (BJAB; [5]): 13.6 µM

SMILES: Cc1nn(-c2nc(-c3ccc(Cl)c(Cl)c3)c(SC(C)C)s2)c(C(=O)O)c1-c1cncnc1
- EC50 (BJAB; [5]): 22 µM

SMILES: Cc1cc(C#N)cc(-c2c(C)nn(-c3nc(-c4ccc(Cl)c(Cl)c4)c(SC(C)C)s3)c2C(=O)O)c1
- EC50 (BJAB; [5]): 4.8 µM

SMILES: COc1cc(Cl)cc(-c2c(C)nn(-c3nc(-c4ccc(Cl)c(Cl)c4)c(SC(C)C)s3)c2C(=O)O)c1
- EC50 (BJAB; [5]): 0.76 µM

SMILES: Cc1nn(-c2nc(-c3ccc(Cl)c(Cl)c3)c(SC(C)C)s2)c(C(=O)O)c1-c1cccc(C(F)(F)F)c1
- EC50 (BJAB; [5]): 22 µM

SMILES: Cc1ccc(-c2c(C)nn(-c3nc(-c4ccc(Cl)c(Cl)c4)c(SC(C)C)s3)c2C(=O)O)cc1
- EC50 (BJAB; [5]): 3.8 µM

SMILES: Cc1nn(-c2nc(-c3ccc(Cl)c(Cl)c3)c(SC(C)C)s2)c(C(=O)O)c1-c1cccnc1
- EC50 (BJAB; [5]): 12 µM

SMILES: COc1cc(-c2c(C)nn(-c3nc(-c4ccc(Cl)c(Cl)c4)c(SC(C)C)s3)c2C(=O)O)cc(C(F)(F)F)c1
- EC50 (BJAB; [5]): 1.38 µM

SMILES: Cc1nn(-c2nc(-c3ccc(Cl)c(Cl)c3)c(SC(C)C)s2)c(C(=O)O)c1-c1cc(C(F)(F)F)cc(C(F)(F)F)c1
- EC50 (BJAB; [5]): 1.8 µM

SMILES: Cc1nn(-c2nc(-c3ccc(Cl)c(Cl)c3)c(SC(C)C)s2)c(C(=O)O)c1Cc1ccccc1[N+](=O)[O-]
- EC50 (BJAB; [5]): 20 µM

SMILES: Cc1nn(-c2nc(-c3ccc(Cl)c(Cl)c3)c(SC(C)C)s2)c(C(=O)O)c1-c1ccncc1
- EC50 (BJAB; [5]): 5.9 µM

SMILES: Cc1nn(-c2nc(-c3ccc4nccn4c3)c(SC(C)C)s2)c(C(=O)O)c1-c1cc(Cl)cc(Cl)c1
- EC50 (BJAB; bjab): Not Active

SMILES: COc1cc(C#N)cc(-c2c(C)nn(-c3nc(-c4ccc(Cl)c(Cl)c4)c(SC(C)C)s3)c2C(=O)O)c1
- EC50 (BJAB; [5]): 5.2 µM

SMILES: O=C(O)/C(Cc1ccccc1[N+](=O)[O-])=N\Nc1nc(-c2ccc(Cl)c(Cl)c2)cs1
- IC50 (BJAB; Homo sapiens, BJAB, 96 h): 20 µM

SMILES: Cc1nn(-c2nc(-c3ccc(Cl)c(Cl)c3)c(SC(C)C)s2)c(C(=O)O)c1-c1cccc(F)c1
- EC50 (BJAB; [5]): 0.9 µM

SMILES: CCSc1sc(-n2nc(C)c(Cc3ccccc3[N+](=O)[O-])c2C(=O)O)nc1-c1ccc(Cl)c(Cl)c1
- EC50 (BJAB; [5]): 59 µM

SMILES: Cc1nn(-c2nc(-c3ccc(Cl)c(Cl)c3)c(SC(C)C)s2)c(C(=O)O)c1-c1cncc(C#N)c1
- EC50 (BJAB; [5]): 20 µM

SMILES: Cc1nn(-c2nc(-c3ccc(Cl)c(Cl)c3)c(SC(C)C)s2)c(C(=O)O)c1-c1cc(C#N)cc(C(F)(F)F)c1
- EC50 (BJAB; [5]): 3.6 µM

SMILES: Cc1nn(-c2nc(-c3ccc(Cl)c(Cl)c3)c(SC(C)C)s2)c(C(=O)O)c1-c1cnn(C)c1
- EC50 (BJAB; [5]): 6.8 µM
